Legend:
Hepatitis C virus [1] = experiment: Antiviral activity against HCV Con1-mADE replicon with NS3 serine protease V36A/R155K double mutation in human HuH7 cells after 48 hrs by RNA replicon assay; format: functional, organism-based, Hepacivirus hominis; conditions: subtype 1b Con1-mADE, Huh-7, 48 h
How it was run: (§1)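 Stable genotype 1b Con1 subgenomic neo replicon cell lines carried three adaptive mutations. They were made by electroporating T7 runoff transcripts (ScaI-linearized template) into naive Huh-7 cells, selected with 0.5 mg/ml G418 and kept in 0.25 mg/ml. Mutations were confirmed by RT-PCR sequencing. EC50 came from a 48-h assay, at least three independent assays, mean ± SD. Fold change = variant mean EC50 / wild-type EC50.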

Hepatitis C virus [2] = experiment: Antiviral activity against HCV Con1-mADE replicon with NS3 serine protease V36M/A156T double mutation in human HuH7 cells after 48 hrs by RNA replicon assay; format: functional, organism-based, Hepacivirus hominis; conditions: subtype 1b Con1-mADE, Huh-7, 48 h; how it was run: as §1
Hepatitis C virus [3] = experiment: Antiviral activity against HCV Con1-mADE replicon with NS3 serine protease V36A/R155T double mutation in human HuH7 cells after 48 hrs by RNA replicon assay; format: functional, organism-based, Hepacivirus hominis; conditions: subtype 1b Con1-mADE, Huh-7, 48 h; how it was run: as §1
Hepatitis C virus [4] = experiment: Selectivity ratio of IC50 for HCV genotype 1b NS3 protease V36A mutant to IC50 for wild type HCV genotype 1b NS3 protease; set-up: species or system Hepatitis C virus subtype 1b
How it was run: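 Purified genotype 1b NS3 protease domain (wild-type isolate 3111 or V36A), E. coli BL21(DE3)-expressed, preincubated with 5 μM KK4A cofactor peptide 10 min 25°C then 10 min 30°C; inhibitor 60 min 30°C; then 5 μM RET-S1 FRET depsipeptide 20 min 30°C, 10–20% turnover. IC50(1 h) fitted; fold change = variant/wild-type IC50, 3–5 independent experiments, mean ± SD.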

[5] = Inhibition of wild type HCV genotype 1a NS3 protease expressed in Escherichia coli BL21 (DE3) measured after 1 hr
Hepatitis C virus [6] = experiment: Antiviral activity against HCV Con1-mADE replicon with NS3 serine protease V36M/R155K double mutation in human HuH7 cells after 48 hrs by RNA replicon assay; format: functional, organism-based, Hepacivirus hominis; conditions: subtype 1b Con1-mADE, Huh-7, 48 h; how it was run: as §1
Hepatitis C virus [7] = experiment: Antiviral activity against HCV Con1-mADE replicon with NS3 serine protease V36M mutation in human HuH7 cells after 48 hrs by RNA replicon assay relative to wild type; format: functional, Hepacivirus hominis, subtype 1b Con1-mADE, Huh-7; how it was run: as §1
Hepatitis C virus [8] = experiment: Antiviral activity against HCV Con1-mADE replicon with NS3 serine protease V36M/A156T double mutation in human HuH7 cells after 48 hrs by RNA replicon assay relative to wild type; format: functional, Hepacivirus hominis, subtype 1b Con1-mADE, Huh-7
How it was run: (§2)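 Stable HCV genotype 1b subgenomic replicon (Con1-mADE, neo) cell lines made by electroporating ScaI-linearized T7 runoff RNA into naïve Huh-7 cells; selected in 0.5 mg/ml G418, maintained in 0.25 mg/ml; NS3 substitutions confirmed by RT-PCR sequencing. EC50 from 48-h replicon RNA reduction assay, ≥3 independent experiments, mean ± SD; fold change = variant mean EC50 / wild-type mean EC50.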

Hepatitis C virus [9] = experiment: Antiviral activity against HCV Con1-mADE replicon with NS3 serine protease V36A/T54A double mutation in human HuH7 cells after 48 hrs by RNA replicon assay relative to wild type; format: functional, Hepacivirus hominis, subtype 1b Con1-mADE, Huh-7; how it was run: as §2
Hepatitis C virus [10] = experiment: Antiviral activity against HCV Con1-mADE replicon with NS3 serine protease V36A/T54A double mutation in human HuH7 cells after 48 hrs by RNA replicon assay; format: functional, organism-based, Hepacivirus hominis; conditions: subtype 1b Con1-mADE, Huh-7, 48 h; how it was run: as §1
NS3 protease [11] = molecular target: NS3 protease (Hepacivirus C, UniProt C1KIQ2, V36L); experiment: Inhibition of HCV genotype 1a NS3 protease V36L mutant expressed in Escherichia coli BL21 (DE3); set-up: species or system Hepatitis C virus subtype 1a
How it was run: (§3)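 NS3 protease domain (genotype 1a isolate 3201 or 1b isolate 3111) was expressed in E. coli BL21(DE3) with 5 h, 1 mM IPTG at 25°C, then purified by Talon and gel filtration. Enzyme was preincubated with 5 μM KK4A cofactor (10 min 25°C, 10 min 30°C), then inhibitor 60 min at 30°C, then 5 μM RET-S1 FRET substrate 20 min at 30°C. Substrate turnover was 10–20%. IC50(1 h) was fitted; 3–5 experiments, mean ± SD.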

Hepatitis C virus [12] = experiment: Antiviral activity against HCV Con1-mADE replicon with NS3 serine protease V36G mutation in human HuH7 cells after 48 hrs by RNA replicon assay relative to wild type; format: functional, Hepacivirus hominis, subtype 1b Con1-mADE, Huh-7; how it was run: as §2
Hepatitis C virus [13] = experiment: Antiviral activity against HCV genotype 1 infected in patient assessed as logarithmic maximal reduction in plasma HCV RNA level at 750 mg dosed every 8 hrs measured after 14 days; format: functional, Hepacivirus hominis
Hepatitis C virus [14] = experiment: Antiviral activity against HCV Con1-mADE replicon with NS3 serine protease T54A mutation in human HuH7 cells after 48 hrs by RNA replicon assay; conditions: subtype 1b Con1-mADE, Huh-7, 48 h
NS3 protease [15] = molecular target: NS3 protease (Hepacivirus C, UniProt C1KIQ2, R155K/V36M); experiment: Inhibition of HCV genotype 1a NS3 protease V36M/R155K double mutant expressed in Escherichia coli BL21 (DE3); set-up: species or system Hepatitis C virus subtype 1a; how it was run: as §3
Hepatitis C virus [16] = experiment: Antiviral activity against HCV Con1-mADE replicon with NS3 serine protease V36A/R155T double mutation in human HuH7 cells after 48 hrs by RNA replicon assay relative to wild type; format: functional, Hepacivirus hominis, subtype 1b Con1-mADE, Huh-7; how it was run: as §1
Hepatitis C virus [17] = experiment: Antiviral activity against HCV Con1-mADE replicon with NS3 serine protease V36M/R155K double mutation in human HuH7 cells after 48 hrs by RNA replicon assay relative to wild type; format: functional, Hepacivirus hominis, subtype 1b Con1-mADE, Huh-7; how it was run: as §1
Hepatitis C virus [18] = experiment: Antiviral activity against HCV Con1-mADE replicon with NS3 serine protease V36A mutation in human HuH7 cells after 48 hrs by RNA replicon assay; format: functional, organism-based, Hepacivirus hominis; conditions: subtype 1b Con1-mADE, Huh-7, 48 h; how it was run: as §1
Hepatitis C virus [19] = experiment: Antiviral activity against HCV Con1-mADE replicon with NS3 serine protease V36M/R155T double mutation in human HuH7 cells after 48 hrs by RNA replicon assay relative to wild type; format: functional, Hepacivirus hominis, subtype 1b Con1-mADE, Huh-7; how it was run: as §1
Hepatitis C virus [20] = experiment: Antiviral activity against HCV genotype 1 infected in patient assessed as log10 reduction in plasma HCV RNA level at 750 mg dosed every 8 hrs measured after 2 days; format: functional, Hepacivirus hominis
Hepatitis C virus [21] = experiment: Inhibition of HCV genotype 1b NS3 protease V36A mutant expressed in Escherichia coli BL21 (DE3); set-up: species or system Hepatitis C virus subtype 1b; how it was run: as §3
Hepatitis C virus [22] = experiment: Antiviral activity against HCV Con1-mADE replicon with NS3 serine protease V36A/R155K double mutation in human HuH7 cells after 48 hrs by RNA replicon assay relative to wild type; format: functional, Hepacivirus hominis, subtype 1b Con1-mADE, Huh-7; how it was run: as §1
Hepatitis C virus [23] = experiment: Antiviral activity against HCV Con1-mADE replicon with NS3 serine protease T54A mutation in human HuH7 cells after 48 hrs by RNA replicon assay relative to wild type
Hepatitis C virus [24] = experiment: Antiviral activity against HCV Con1-mADE replicon with NS3 serine protease V36M/R155T double mutation in human HuH7 cells after 48 hrs by RNA replicon assay; format: functional, organism-based, Hepacivirus hominis; conditions: subtype 1b Con1-mADE, Huh-7, 48 h; how it was run: as §1
Hepatitis C virus [25] = experiment: Antiviral activity against HCV Con1-mADE replicon with NS3 serine protease V36L mutation in human HuH7 cells after 48 hrs by RNA replicon assay relative to wild type; format: functional, Hepacivirus hominis, subtype 1b Con1-mADE, Huh-7; how it was run: as §1
Hepatitis C virus [26] = experiment: Antiviral activity against HCV Con1-mADE replicon with NS3 serine protease V36L mutation in human HuH7 cells after 48 hrs by RNA replicon assay; format: functional, organism-based, Hepacivirus hominis; conditions: subtype 1b Con1-mADE, Huh-7, 48 h; how it was run: as §1
NS3 protease [27] = molecular target: NS3 protease (Hepacivirus C, UniProt C1KIQ2, V36M); experiment: Inhibition of HCV genotype 1a NS3 protease V36M mutant expressed in Escherichia coli BL21 (DE3); set-up: species or system Hepatitis C virus subtype 1a; how it was run: as §3
Hepatitis C virus [28] = experiment: Antiviral activity against HCV Con1-mADE replicon with NS3 serine protease V36A mutation in human HuH7 cells after 48 hrs by RNA replicon assay relative to wild type; format: functional, Hepacivirus hominis, subtype 1b Con1-mADE, Huh-7; how it was run: as §1
Hepatitis C virus [29] = experiment: Inhibition of wild type HCV genotype 1b NS3 protease expressed in Escherichia coli BL21 (DE3); set-up: species or system Hepatitis C virus subtype 1b
How it was run: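 NS3 protease domain (genotype 1a isolate 3201 or 1b isolate 3111) induced 5 h with 1 mM IPTG at 25°C and purified by Talon affinity and gel filtration. Preincubated with 5 μM KK4A cofactor peptide, then with inhibitor 60 min at 30°C. Then 20 min at 30°C with 5 μM RET-S1 FRET depsipeptide, reading product release at 10–20% turnover. IC50(1 h) by curve fit; 3–5 independent experiments, mean ± SD.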

Hepatitis C virus [30] = experiment: Antiviral activity against HCV Con1-mADE replicon with NS3 serine protease V36M mutation in human HuH7 cells after 48 hrs by RNA replicon assay; format: functional, organism-based, Hepacivirus hominis; conditions: subtype 1b Con1-mADE, Huh-7, 48 h; how it was run: as §1
Hepatitis C virus [31] = experiment: Antiviral activity against wild type Con1-mADE HCV replicon in human HuH7 cells after 48 hrs by RNA replicon assay; format: functional, organism-based, Hepacivirus hominis; conditions: subtype 1b Con1-mADE, Huh-7, 48 h; how it was run: as §1
Hepatitis C virus [32] = experiment: Antiviral activity against HCV Con1-mADE replicon with NS3 serine protease V36G mutation in human HuH7 cells after 48 hrs by RNA replicon assay; format: functional, organism-based, Hepacivirus hominis; conditions: subtype 1b Con1-mADE, Huh-7, 48 h; how it was run: as §1

Structure (SMILES): CCC[C@H](NC(=O)[C@@H]1[C@H]2CCC[C@H]2CN1C(=O)[C@@H](NC(=O)[C@@H](NC(=O)c1cnccn1)C1CCCCC1)C(C)(C)C)C(=O)C(=O)NC1CC1 [TELAPREVIR]
- EC50 (Hepatitis C virus [1]): 20 µM
- EC50 (Hepatitis C virus [2]): > 30 µM
- EC50 (Hepatitis C virus [3]): > 30 µM
- fold change (FC) (Hepatitis C virus [4]): 3.6
- IC50 [5]: 0.05 µM
- EC50 (Hepatitis C virus [6]): 30 µM
- fold change (FC) (Hepatitis C virus [7]): 7
- fold change (FC) (Hepatitis C virus [8]): >62
- fold change (FC) (Hepatitis C virus [9]): 20.1
- EC50 (Hepatitis C virus [10]): 9.7 µM
- IC50 (NS3 protease [11]): 0.13 µM
- fold change (FC) (Hepatitis C virus [12]): 11.2
- Activity (Hepatitis C virus [13]): 4.65
- EC50 (Hepatitis C virus [14]): 3 µM
- IC50 (NS3 protease [15]): 3.4 µM
- fold change (FC) (Hepatitis C virus [16]): >62
- fold change (FC) (Hepatitis C virus [17]): 62
- EC50 (Hepatitis C virus [18]): 3.6 µM
- fold change (FC) (Hepatitis C virus [19]): >62
- Activity (Hepatitis C virus [20]): 3
- IC50 (Hepatitis C virus [21]): 0.23 µM
- fold change (FC) (Hepatitis C virus [22]): 40
- fold change (FC) (Hepatitis C virus [23]): 6.3
- EC50 (Hepatitis C virus [24]): > 30 µM
- fold change (FC) (Hepatitis C virus [25]): 2.2
- EC50 (Hepatitis C virus [26]): 1.1 µM
- IC50 (NS3 protease [27]): 0.27 µM
- fold change (FC) (Hepatitis C virus [28]): 7.4
- IC50 (Hepatitis C virus [29]): 0.063 µM
- EC50 (Hepatitis C virus [30]): 3.4 µM
- EC50 (Hepatitis C virus [31]): 0.49 µM
- EC50 (Hepatitis C virus [32]): 5.4 µM

Structure (SMILES): NC(=O)c1ncn([C@@H]2O[C@H](CO)[C@@H](O)[C@H]2O)n1 [RIBAVIRIN]
- EC50 (Hepatitis C virus [1]): 36 µM
- EC50 (Hepatitis C virus [3]): 42 µM
- EC50 (Hepatitis C virus [6]): 41 µM
- fold change (FC) (Hepatitis C virus [7]): 0.6
- EC50 (Hepatitis C virus [14]): 22 µM
- fold change (FC) (Hepatitis C virus [16]): 0.7
- fold change (FC) (Hepatitis C virus [17]): 0.7
- EC50 (Hepatitis C virus [18]): 43 µM
- fold change (FC) (Hepatitis C virus [19]): 0.6
- fold change (FC) (Hepatitis C virus [22]): 0.6
- EC50 (Hepatitis C virus [24]): 36 µM
- fold change (FC) (Hepatitis C virus [25]): 0.4
- fold change (FC) (Hepatitis C virus [28]): 0.8
- EC50 (Hepatitis C virus [30]): 33 µM
- EC50 (Hepatitis C virus [31]): 58 µM

From ChEMBL document CHEMBL1152460, “Phenotypic characterization of resistant Val36 variants of hepatitis C virus NS3-4A serine protease” (Antimicrob Agents Chemother, 2008)
